NTR1 ag: activates human neurotensin receptor 1; P30989; NTR1-U2OS beta-arrestin-GFP spot imaging, agonist mode; activation, % at 20 µM; 0.17% of 330,000 active; AID 493036;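 active = activation at or above 40% of the spot to cytoplasm intensity ratio, with at least 20 cells analyzed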;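 also: 0% = DMSO without peptide and 100% = 100 nM NTR1 peptide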
Target sequence (P30989 whole entry, looked up): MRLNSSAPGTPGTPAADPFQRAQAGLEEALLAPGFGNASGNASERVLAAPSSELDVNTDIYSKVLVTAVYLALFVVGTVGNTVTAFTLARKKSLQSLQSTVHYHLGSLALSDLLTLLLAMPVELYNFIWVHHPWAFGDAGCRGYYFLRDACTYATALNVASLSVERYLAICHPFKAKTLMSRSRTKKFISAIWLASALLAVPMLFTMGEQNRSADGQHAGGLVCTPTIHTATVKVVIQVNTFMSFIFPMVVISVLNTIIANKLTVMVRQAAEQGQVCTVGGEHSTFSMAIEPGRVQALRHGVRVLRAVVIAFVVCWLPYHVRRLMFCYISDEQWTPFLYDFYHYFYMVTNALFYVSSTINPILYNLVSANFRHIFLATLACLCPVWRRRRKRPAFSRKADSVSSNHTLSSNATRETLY
MC4R antag cAMP: human MC4R antagonism in cAMP assay; 0.48% of 360,000 active; MC4R-expressing cells, MTII-stimulated cAMP, LANCE TR-FRET; inhibition, % at 6.5 µM; AID 540295;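 active = inhibition above its plate's cutoff, the mean of tested wells on that plate plus 3 SD, cut at about 29% in these data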;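 also: 0% = Melanotan II alone and 100% = Melanotan II plus saturating MCL0020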
Target sequence (P32245 whole entry, looked up): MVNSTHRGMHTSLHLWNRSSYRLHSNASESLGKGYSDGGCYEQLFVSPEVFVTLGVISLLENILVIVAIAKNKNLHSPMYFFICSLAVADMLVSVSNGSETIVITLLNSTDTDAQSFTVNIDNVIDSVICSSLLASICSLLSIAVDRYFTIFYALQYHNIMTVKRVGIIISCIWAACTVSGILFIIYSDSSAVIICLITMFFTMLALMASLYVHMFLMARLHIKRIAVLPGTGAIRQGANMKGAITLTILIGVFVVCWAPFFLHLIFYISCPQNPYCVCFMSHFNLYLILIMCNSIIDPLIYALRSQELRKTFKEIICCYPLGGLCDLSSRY
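Assay system: human MC4R-expressing U2OS cells; reagent: Melanotan II stimulation of cells; dosing: 6.5 µM single dose; timing: compound 30 min, challenge 1 h, detection 1 h; signal: TR-FRET cAMP assay; replicates: one well per compound, no replicates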
MC4R ag barr: human MC4R agonism via beta-arrestin. 0.98% of 360,000 active. U2OS MC4R beta-arrestin complementation, luminescence; percent of melanotan II response, DMSO zero. AID 540308. activation, % at 8.9 µM. P32245;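 active = activation above a per-plate cutoff, the mean activation of sample wells on that plate plus 3 SD, cut at about 8% in these data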
PG9 binder: binds the HIV-1 gp120 antibody PG9; TR-FRET gp120-PG9 antibody binding; 0.43% of 360,000 active; AID 624416; inhibition, % at 6.7 µM; in the data active = inhibition above about 8.5%
NR1D1 modulator: Rev-erb alpha (human) modulation; P20393; Rev-erbα–FITC-DNA binding, fluorescence polarization, 90 min; activity, % at 10 µM; 0.79% of 370,000 active;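 active = activity above about 14%, limit read from the data; passing the limit was not always enough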;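 also: 0% = DMSO wells with 35 nM protein and 100% = DMSO wells with 750 nM protein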
MC4R barr conf: human MC4R beta-arrestin agonism confirmation | activation, % at 8.9 µM | 31% of 2,400 active | shares compounds with MC4R ag barr | U2OS MC4R beta-arrestin recruitment, luminescence; scaled DMSO 0%, Melanotan II 100%;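 active = mean activation across replicates above the hit cutoff set in the earlier primary screen, cut at about 8% in these data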
MOR DOR agonist: activates mu-delta opioid heterodimer, MC4R agonist counter-screen; shares compounds with MC4R ag barr; U2OS PathHunter beta-arrestin, beta-gal luminescence; percent of deltorphin B response, DMSO zero; activation, % at 9.2 µM; 5.8% of 2,400 active;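 active = mean activation across replicates exceeds the hit threshold derived in the earlier primary screen, cut at about 18% in these data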;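 also: 100% = deltorphin B at 0.9 µM final and 0% = DMSO alone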
The depositor's hits bear a star; nt = no result given. A selection: hits, their analogues and other compounds. The true share with any hit is near 2.5%.

SMILES | NTR1 ag | MC4R antag cAMP | MC4R ag barr | PG9 binder | NR1D1 modulator | MC4R barr conf | MOR DOR agonist
C=CCn1c(SCC(=O)Nc2ccccc2C)nc2sc(C)c(C)c2c1=O | 2.1 | -2.9 | 24.0* | 2.2 | 19.6 | -0.4 | 5.7
COc1ccc2ccccc2c1-c1c(C(=O)c2ccc(Br)cc2)[nH]c(N)c1C(=O)NC1CCCCC1 | nt | nt | nt | nt | 8.9 | nt | nt
COc1cccc2c(=O)n(CC(=O)N3CCc4ccccc43)ccc12 | 0.7 | 14.0 | 1.9 | -1.5 | 5.8 | nt | nt
O=C(CSc1nnc(-c2cccs2)o1)N1CCOCC1 | nt | 2.7 | 17.9* | -2.4 | 5.4 | -1.1 | 1.4
NNc1ccc(S(=O)(=O)N2CCCCC2)cn1 | -0.8 | 1.7 | 11.7* | 0.1 | -4.5 | -3.4 | 0.6
CCCSc1nc2c(c(=O)[nH]c(=O)n2C)n1Cc1ccc(C)cc1 | -0.1 | -8.7 | -1.4 | 0.1 | 6.5 | nt | nt
COc1ccc(-c2cc(-c3ccccc3)nc(Cl)n2)cc1OC | 19.2 | -2.9 | 12.7* | 1.3 | 1.9 | 7.2 | 4.9
CC(=O)Nc1cc(-c2ccc(F)cc2)cn2c(-c3ccc(F)cc3)cnc12 | nt | 0.4 | 24.6* | 0.6 | 3.0 | 14.6* | 5.7
O=C(Cc1cccs1)Nc1ccc(-c2nnc(-c3ccco3)o2)cc1 | -0.1 | 7.0 | 11.1* | 1.9 | -6.5 | 4.0 | 6.3
COc1ccc(NC(=O)CSc2nnc(NC(=O)C3CCC3)s2)cc1 | -1.5 | 1.0 | 0.2 | -2.3 | 0.2 | nt | nt
O=C(CNC(=S)NC(=O)c1cccc([N+](=O)[O-])c1)c1ccccc1 | 1.8 | 4.6 | 11.0* | -3.3 | 8.3 | -1.0 | 1.8
O=C(CCc1ccccc1)N/N=C/c1cc(Br)ccc1O | 8.0 | 0.5 | 15.5* | -1.2 | -9.8 | -1.1 | 6.8
Fc1ccc(Cn2c(-c3cscn3)nc3ccccc32)c(Cl)c1 | -2.8 | 3.6 | 9.7* | 6.7 | 15.7 | 2.7 | 8.3
C#CCOc1ccc(/C=C2\SC(=S)N(Cc3cccnc3)C2=O)cc1 | 4.4 | 2.3 | 12.6* | 0.4 | -3.5 | 3.3 | 3.3
CC(C)(C)c1ccc(C(=O)Nc2ccc(NC(=O)c3ccco3)cc2)cc1 | 15.9 | 8.6 | 24.6* | 0.9 | 1.6 | 6.1 | 13.1
COc1ccc(-n2c(SCC(=O)Nc3ccc(Oc4ccccc4)cc3)nnc2-c2ccco2)cc1 | nt | nt | nt | nt | -1.0 | nt | nt
COc1ccc2c(C)cc(SCC(=O)c3ccc4c(c3)OCO4)nc2c1 | 8.2 | -0.8 | 2.5 | -1.2 | 2.6 | nt | nt
COc1cccc(-c2cnc3c(NC=O)cc(-c4ccc(OC)cc4OC)cn23)c1 | nt | -38.2 | 14.4* | 0.3 | 7.3 | 11.9* | 2.5
Cc1nc(NC(=O)/C=C/c2ccccc2)sc1C(=O)Nc1cccc(Cl)c1 | 3.8 | 0.3 | 11.6* | -2.8 | -4.4 | 6.7 | 3.0
Cc1cc(F)cc(-c2cc(C(=O)NCc3ccc(C(F)(F)F)cc3)[nH]n2)c1 | nt | 7.4 | 14.2* | -0.3 | -3.0 | 3.4 | 6.1
Clc1ccc(OCc2nn3c(-c4ccco4)nnc3s2)c(Cl)c1 | 2.8 | 0.4 | 20.9* | 2.0 | -11.3 | 1.5 | 6.8
CC(C)CN1C(=O)[C@]2(CC(=O)N(C)C2c2ccccc2)c2cc(-n3cc(C4=CCCCC4)nn3)ccc21 (stereo partly specified) | nt | nt | nt | nt | 0.4 | nt | nt
COC(=O)C1CN(CCc2ccccc2)CCS(=O)(=O)N1Cc1ccccc1F (stereo unspecified) | nt | nt | nt | nt | 0.6 | nt | nt
COc1ccc(-c2ccc(/C=C3/C(=N)N4C(C)=CSC4=NC3=O)o2)c([N+](=O)[O-])c1 | 14.2 | 8.1 | 60.6* | -4.7 | -26.7 | -2.0 | 2.9
Fc1ccc2nc(Nc3ccccc3)sc2c1 | 0.9 | -1.0 | 0.0 | 0.4 | -1.2 | nt | nt
SMILES | NTR1 ag | MC4R antag cAMP | MC4R ag barr | PG9 binder | NR1D1 modulator | MC4R barr conf | MOR DOR agonist
Clc1ccc(-c2cc(-c3nnc4sc(Cc5cccs5)nn34)[nH]n2)cc1 | nt | nt | nt | nt | 0.4 | nt | nt
O=C(NCC1CCCO1)C1C2C=CC3(CN(Cc4cccs4)C(=O)C13)O2 (stereo unspecified) | -1.6 | 0.8 | -4.0 | -0.1 | 5.5 | nt | nt
NC1CCN(c2cccc(Cl)n2)CC1 | -1.4 | nt | nt | nt | nt | nt | nt
CN1c2ccccc2C(=O)/C(=C\Nc2ccc(F)cc2)S1(=O)=O | -1.9 | -1.1 | 3.7 | -0.4 | 1.5 | nt | nt
COC(=O)c1c(NC(=O)C2(C)Cc3ccccc3C(=O)O2)sc2c1CCCC2 (stereo unspecified) | 9.5 | 5.2 | -1.0 | -0.3 | 5.0 | nt | nt
COC(=O)CC(=O)CC(NS(=O)(=O)c1ccc(C)cc1)c1ccccc1 (stereo unspecified) | nt | nt | nt | 1.5 | -3.8 | nt | nt
COc1ccc(-c2nsc3c(N4CCCCC4C)ncnc23)cc1 (stereo unspecified) | 8.4 | 6.6 | 4.0 | 1.3 | 5.3 | nt | nt
O=C(CSc1nccc(-c2ccc(Br)cc2)n1)NCCc1ccccc1 | 2.6 | 5.5 | 11.7* | 0.6 | 15.1 | 1.3 | 3.5
COCCn1c(SCC(=O)Nc2ccc(NC(=O)c3ccco3)c(OC)c2)nc2ccccc2c1=O | 1.6 | -4.4 | 26.6* | 2.1 | -3.6 | 7.5 | 15.8
O=C(CN1CCc2onc(-c3cccc(-n4cc(CO)nn4)c3)c2C1=O)N1CCOCC1 | nt | nt | nt | nt | 10.1 | nt | nt
O=C(Nc1ccccc1)OCCN1C(=O)CCC12CCC(c1ccccc1)CC2 (stereo unspecified) | nt | nt | nt | nt | -0.5 | nt | nt
Cc1cc(C(C)(C)C)cc(C)c1Cn1c2[n+](c3ccc(C(F)(F)F)cc31)CCCCC2 | 11.4 | 2.5 | 16.7* | -2.4 | -0.4 | 15.0* | 7.2
CC(=O)c1cn(CC(=O)Nc2cccc(C)c2C)c2ccccc12 | -0.3 | 6.4 | -0.2 | -0.6 | -0.6 | nt | nt
COc1ccc2nc(SCC(C)=O)c(C#N)cc2c1 | -2.7 | -13.3 | -1.6 | -11.9 | 15.3 | nt | nt
CCN(CC)C(=O)CSc1nnc(-c2ccccn2)n1C | nt | nt | nt | nt | -0.9 | nt | nt
COc1ccc(NC(=O)NCCCN2CCN(c3ccc(F)cc3)CC2)cc1OC | nt | nt | nt | nt | -4.8 | nt | nt
C[C@@H]1COc2cc(Br)ccc2S(=O)(=O)N1Cc1cn(CCC2OCCO2)nn1 | nt | nt | nt | nt | 7.0 | nt | nt
O=C(c1ccc(C#Cc2ccccc2)cc1)N1CCC(O)CC1 | nt | nt | nt | nt | 2.1 | nt | nt
O=C(NC(=S)Nc1ccc2oc(=O)ccc2c1)c1cccc(Cl)c1 | 5.6 | -3.8 | 19.5* | -1.4 | -2.4 | 3.6 | 4.6
COc1cccc(-c2cnc3c(NC(C)=O)cc(-c4ccsc4)cn23)c1 | nt | 24.9 | 37.3* | -0.2 | -3.4 | 41.6* | 3.3
COc1cccc(-c2nc(NCc3ccccc3)c3ccccc3n2)c1O | 17.1 | 0.1 | 18.3* | -1.0 | -6.2 | 3.4 | 4.6
Cc1nc(N2CCCCC2C)c2nnn(Cc3ccccc3)c2n1 (stereo unspecified) | nt | nt | nt | nt | -1.8 | nt | nt
